Converted amounts (≈) assume the structure as drawn. The source made the active and inactive calls. The calls are words filed in the database; no cut-off is given here.
Columns and labels:
[1] = Cytotoxicity against human HepG2 cells assessed as reduction in cell number at 30 uM after 72 hrs by fluorescent image analysis relative to untreated control; format: cell-based; details: read-out: INH
Summary of the method: (§1)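 Contract in vitro cytotoxicity panel covering cell number, intracellular free calcium, nuclear size, membrane permeability and mitochondrial membrane potential. Compounds tested at 1.0, 30.0 and 100.0 µM; values are percentage change versus untreated control, and IC50 where derived.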

[2] = tested on: Human immunodeficiency virus 1; test: Selectivity ratio of EC50 for raltegravir resistant HIV1 harboring integrase N155H mutant infected in human MT4 cells to EC50 for wild type HIV1 3B infected in human MT4 cells; format: functional
Summary of the method: (§2)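 MT-4/MTT cytopathic-effect assay in human MT-4 lymphocytes. Cells were infected with 100–300 CCID50 of each virus stock in the presence of 5-fold serial drug dilutions. The HIV-1 IIIB wild-type stock was titrated on MT-4 cells. Viability was read spectrophotometrically as formazan from MTT reduction. EC50 is the concentration giving 50% protection against CPE for each strain. Fold-change is mutant-strain EC50 relative to wild-type EC50.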

[3] = Cytotoxicity against human MT4 cells assessed as reduction in cell viability by MTT assay; format: cell-based
Summary of the method: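 MT-4 cell viability was measured by MTT reduction, run in parallel with the antiviral assay using 5-fold serial compound dilutions. CC50 is the concentration reducing viability by 50%.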

[4] = Cytotoxicity against human HepG2 cells assessed as reduction in cell number at 1 uM after 72 hrs by fluorescent image analysis relative to untreated control; format: cell-based; details: read-out: INH; summary of the method: as §1
[5] = Cytotoxicity against human HepG2 cells assessed as reduction in nuclear size at 30 uM after 72 hrs by fluorescent image analysis relative to untreated control; format: cell-based; details: read-out: INH; summary of the method: as §1
[6] = biological target: CYP3A4 (Homo sapiens, UniProt P08684); test: Inhibition of human recombinant CYP3A4 using BFC as substrate at 10 uM incubated for 30 mins by fluorimetry relative to control; format: ADME; details: recombinant CYP3A4, probe BFC
Summary of the method: (§3)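 Recombinant CYP isoforms, each with its fluorogenic substrate: CYP1A2 and CYP2C19 with CEC, CYP2C9 and CYP2D6 with MFC, CYP3A4 with BFC. Read as percentage inhibition of control, standard contract assays.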

[7] = Plasma protein binding in human assessed as drug recovery at 10 uM incubated for 4 hrs by equilibrium dialysis method; format: ADME, cell-free; details: read-out: Drug recovery
Summary of the method: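 Human plasma protein binding, given as percent bound and percent recovery, in a standard contract assay.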

[8] = tested on: Human immunodeficiency virus 1; test: Antiviral activity against HIV1 3B infected in human MT4 cells at 50 to 100 times antiviral EC50 added 1 to 25 hrs post infection assessed as time required for loss of inhibition of viral replication measured at 30 hrs post infection by p24 ELISA method; format: functional
[9] = Cytotoxicity against human HepG2 cells assessed as reduction in mitochondrial membrane potential at 30 uM after 72 hrs by fluorescent image analysis relative to untreated control; format: cell-based; details: read-out: INH; summary of the method: as §1
[10] = biological target: Human immunodeficiency virus type 1 integrase (Human immunodeficiency virus 1, UniProt Q7ZJM1); test: Inhibition of HIV1 integrase using 3'-biotin-labelled and 5'-digoxigenin-labelled oligonucleotide substrate incubated for 1 hr by ELISA
Summary of the method: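 ELISA with a 3'-biotin oligo and a 5'-digoxigenin partner oligo. Overall assay uses the full complementary oligo; strand transfer uses a precleaved oligo lacking the 3'-GT. Integrase at 160 nM final, annealed oligos 7 nM, in 10 mM MgCl2, 5 mM DTT, 20 mM HEPES pH 7.5, 0.5% PEG, 15% DMSO. Run 1 h at 37 °C, products denatured with NaOH, detected on avidin plates.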

[11] = tested on: HepG2; test: Cytotoxicity against human HepG2 cells assessed as increase in membrane permeability at 1 uM after 72 hrs by fluorescent image analysis relative to untreated control; format: cell-based; details: hepg2, 72 h
[12] = tested on: HepG2; test: Cytotoxicity against human HepG2 cells assessed as increase in membrane permeability at 100 uM after 72 hrs by fluorescent image analysis relative to untreated control; format: cell-based; details: hepg2, 72 h
[13] = tested on: HepG2; test: Cytotoxicity against human HepG2 cells assessed as increase in membrane permeability at 30 uM after 72 hrs by fluorescent image analysis relative to untreated control; format: cell-based; details: hepg2, 72 h
[14] = biological target: CYP2D6 (Homo sapiens, UniProt P10635); test: Inhibition of human recombinant CYP2D6 using MFC as substrate at 10 uM incubated for 40 mins by fluorimetry relative to control; format: ADME; details: recombinant CYP2D6, probe MFC; summary of the method: as §3
[15] = Therapeutic index, ratio of CC50 for human MT4 cells to EC50 for HIV1 3B infected in human MT4 cells; format: cell-based; details: read-out: Ratio CC50/EC50
Summary of the method: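 Ratio of CC50 to EC50. Both were determined in parallel by MTT in MT-4 cells, with the EC50 measured against HIV-1 IIIB cytopathic effect.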

[16] = Cytotoxicity against human HepG2 cells assessed as reduction in nuclear size at 1 uM after 72 hrs by fluorescent image analysis relative to untreated control; format: cell-based; details: read-out: INH; summary of the method: as §1
[17] = biological target: hERG (KCNH2) (Homo sapiens, UniProt Q12809); test: in vitro; details: CHO-K1 cells expressing human ERG
[18] = tested on: HepG2; test: Cytotoxicity against human HepG2 cells assessed as increase in intracellular free calcium level at 1 uM after 72 hrs by fluorescent image analysis relative to untreated control; format: cell-based; details: hepg2, 72 h; summary of the method: as §1
[19] = Inhibition of recombinant HIV1 reverse transcriptase RNase H activity using calf thymus ssDNA-[3H]-RNA as template/primer incubated for 10 mins; design: species or system Human immunodeficiency virus 1
Summary of the method: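 Recombinant HIV-1 RT (4.5 pmol) preincubated with compound 10 min at 37 °C. Then reacted 10 min at 37 °C with [3H]-RNA/calf thymus DNA hybrid (20,000 cpm) in 50 mM Tris-HCl pH 8.0, 10 mM DTT, 6 mM MgCl2, 80 mM KCl. Stopped with cold TCA/pyrophosphate; released radioactivity taken by subtraction from undigested control.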

[20] = tested on: Human immunodeficiency virus 1; test: Selectivity ratio of EC50 for raltegravir resistant HIV1 harboring integrase Q148H mutant infected in human MT4 cells to EC50 for wild type HIV1 3B infected in human MT4 cells; format: functional; summary of the method: as §2
[21] = tested on: MDCK-II; test: Inhibition of human P-gp expressed in MDCK2-MDR1 cells assessed as reduction in calcien-AM efflux at 1 uM incubated for 20 mins by fluorimetry relative to control; format: cell-based
Summary of the method: (§4)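 P-gp efflux inhibition in MDR1-MDCKII cells with calcein AM substrate, tested up to 100.0 µM. Read as percentage inhibition of control.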

[22] = tested on: MDCK-II; test: Inhibition of human P-gp expressed in MDCK2-MDR1 cells assessed as reduction in calcien-AM efflux at 100 uM incubated for 20 mins by fluorimetry relative to control; format: cell-based; summary of the method: as §4
[23] = Apparent permeability coefficient in human Caco2 cells at pH 6.5/7.4 at 10 uM; format: ADME, cell-based; details: Caco-2, pH 6.5
Summary of the method: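 A-to-B permeability measured in Caco-2 monolayers at pH 6.5/7.4, reported as Papp. Standard contract assay.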

[24] = Cytotoxicity against human HepG2 cells assessed as reduction in cell number at 100 uM after 72 hrs by fluorescent image analysis relative to untreated control; format: cell-based; details: read-out: INH; summary of the method: as §1
[25] = Aqueous solubility in PBS at pH 7.4; format: physicochemical
Summary of the method: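 Aqueous solubility measured in PBS, pH 7.4, in a standard contract assay.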

Sequence of Human immunodeficiency virus type 1 integrase (Q7ZJM1 whole entry): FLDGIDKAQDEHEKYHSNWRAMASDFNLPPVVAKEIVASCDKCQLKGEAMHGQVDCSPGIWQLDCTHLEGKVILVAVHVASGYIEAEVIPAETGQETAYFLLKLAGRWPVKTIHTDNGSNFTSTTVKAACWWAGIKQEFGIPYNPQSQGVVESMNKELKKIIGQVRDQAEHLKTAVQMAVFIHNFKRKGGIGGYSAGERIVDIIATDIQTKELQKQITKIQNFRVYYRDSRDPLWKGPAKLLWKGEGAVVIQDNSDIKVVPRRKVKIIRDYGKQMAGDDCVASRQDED
Sequence of CYP3A4 (P08684 whole entry, canonical isoform): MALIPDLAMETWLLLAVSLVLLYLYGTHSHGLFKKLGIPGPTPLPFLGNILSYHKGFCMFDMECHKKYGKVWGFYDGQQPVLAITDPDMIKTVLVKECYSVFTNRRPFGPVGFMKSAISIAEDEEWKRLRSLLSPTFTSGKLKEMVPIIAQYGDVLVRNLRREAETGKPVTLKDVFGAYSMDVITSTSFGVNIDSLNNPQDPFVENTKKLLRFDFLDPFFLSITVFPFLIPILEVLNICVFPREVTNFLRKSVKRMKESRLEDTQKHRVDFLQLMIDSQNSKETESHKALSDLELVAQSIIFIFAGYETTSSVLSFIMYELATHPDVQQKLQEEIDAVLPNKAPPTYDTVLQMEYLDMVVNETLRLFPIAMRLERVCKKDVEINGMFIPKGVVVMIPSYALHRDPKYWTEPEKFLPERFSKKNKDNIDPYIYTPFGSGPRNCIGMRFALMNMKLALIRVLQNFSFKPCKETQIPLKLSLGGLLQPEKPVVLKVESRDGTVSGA
Sequence of hERG (KCNH2) (Q12809 whole entry): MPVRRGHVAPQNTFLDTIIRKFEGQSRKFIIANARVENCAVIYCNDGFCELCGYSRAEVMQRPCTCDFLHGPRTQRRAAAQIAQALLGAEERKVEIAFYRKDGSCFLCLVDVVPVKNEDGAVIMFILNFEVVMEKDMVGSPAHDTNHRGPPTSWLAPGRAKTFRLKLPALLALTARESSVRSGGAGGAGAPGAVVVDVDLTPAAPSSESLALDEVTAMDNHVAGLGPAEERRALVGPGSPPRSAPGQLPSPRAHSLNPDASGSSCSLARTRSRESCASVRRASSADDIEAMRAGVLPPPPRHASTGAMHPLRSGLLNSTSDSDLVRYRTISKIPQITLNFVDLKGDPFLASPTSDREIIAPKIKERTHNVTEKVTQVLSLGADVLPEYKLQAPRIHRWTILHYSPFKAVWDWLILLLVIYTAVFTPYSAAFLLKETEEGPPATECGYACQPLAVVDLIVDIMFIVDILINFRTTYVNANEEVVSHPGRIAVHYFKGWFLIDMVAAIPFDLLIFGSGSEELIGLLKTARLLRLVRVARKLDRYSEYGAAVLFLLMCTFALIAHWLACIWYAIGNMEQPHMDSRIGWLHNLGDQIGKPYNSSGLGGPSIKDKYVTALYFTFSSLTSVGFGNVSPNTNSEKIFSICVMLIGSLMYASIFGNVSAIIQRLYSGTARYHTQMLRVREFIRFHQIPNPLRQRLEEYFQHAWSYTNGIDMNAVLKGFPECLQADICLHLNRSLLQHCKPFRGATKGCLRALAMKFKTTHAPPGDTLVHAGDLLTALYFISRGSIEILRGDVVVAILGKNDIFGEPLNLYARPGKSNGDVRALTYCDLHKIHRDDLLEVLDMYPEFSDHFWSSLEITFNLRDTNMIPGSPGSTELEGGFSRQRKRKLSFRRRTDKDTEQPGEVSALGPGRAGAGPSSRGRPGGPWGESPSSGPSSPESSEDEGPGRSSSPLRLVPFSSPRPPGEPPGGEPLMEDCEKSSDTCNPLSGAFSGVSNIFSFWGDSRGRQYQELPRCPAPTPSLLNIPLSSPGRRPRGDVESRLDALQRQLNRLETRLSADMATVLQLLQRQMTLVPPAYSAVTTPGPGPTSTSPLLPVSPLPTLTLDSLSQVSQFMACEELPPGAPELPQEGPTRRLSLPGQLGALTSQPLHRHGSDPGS
Sequence of CYP2D6 (P10635 whole entry): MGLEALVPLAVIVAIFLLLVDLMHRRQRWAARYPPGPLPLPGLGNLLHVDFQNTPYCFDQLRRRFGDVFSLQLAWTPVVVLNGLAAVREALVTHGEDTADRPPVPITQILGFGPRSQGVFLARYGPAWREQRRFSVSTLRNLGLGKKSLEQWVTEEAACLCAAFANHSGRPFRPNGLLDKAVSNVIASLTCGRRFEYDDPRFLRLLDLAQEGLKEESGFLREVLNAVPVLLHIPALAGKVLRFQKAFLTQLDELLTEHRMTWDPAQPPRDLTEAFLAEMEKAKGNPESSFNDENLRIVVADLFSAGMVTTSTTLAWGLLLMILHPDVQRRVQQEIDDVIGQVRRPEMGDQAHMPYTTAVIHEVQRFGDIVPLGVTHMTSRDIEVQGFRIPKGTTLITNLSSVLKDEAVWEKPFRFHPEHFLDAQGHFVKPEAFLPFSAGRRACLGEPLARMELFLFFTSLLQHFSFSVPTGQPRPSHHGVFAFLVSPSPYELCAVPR

In the case of `CCCCCCNC(=O)C1C(=O)N(O)C(=O)c2ccccc21` (stereo not given), the cytotoxicity at 72 h, 30 µM [1] is reported as 4.9%, the “Ratio EC50” value [2] is reported as 1 and the CC50 [3] is reported as 57.7 µM. For the same molecule, the cytotoxicity at 72 h, 1 µM [4] was -10%, the cytotoxicity at 72 h, 30 µM [5] was 12.1% and the inhibition at 0.5 h, 10 µM [6] was 42%. For the same molecule, the recovery at 4 h, 10 µM [7] was 93.2%, the Activity [8] was “Active” and the cytotoxicity at 72 h, 30 µM [9] was 5.1%. For the same molecule, the IC50 [10] was 0.085 µM, the Activity [11] was 0.1% and the Activity [12] was 23.6%. For the same molecule, the Activity [13] was 7%, the inhibition at 40 min, 10 µM [14] was 24.6% and the selectivity ratio [15] was 21.2. For the same molecule, the cytotoxicity at 72 h, 1 µM [16] was -7%, the inhibition at 5 min, 1 µM [17] was 12.2% and the Activity [18] was -1.5%. For the same molecule, the IC50 [19] was 5.35 µM, the “Ratio EC50” value [20] was 1 and the inhibition [21] was -5.5%. For the same molecule, the inhibition [22] was 5.3%, the Papp at 10 µM [23] was 24.6 ×10⁻⁶ cm/s and the cytotoxicity at 72 h, 100 µM [24] was 25.3%. The solubility [25] was 160 µM (≈ 48.8 µg/mL).

— ChEMBL document CHEMBL3804820, “2-hydroxyisoquinoline-1,3(2H,4H)-diones (HIDs) as human immunodeficiency virus type 1 integrase inhibitors: Influence of the alkylcarboxamide substitution of position 4” (Eur J Med Chem, 2016)
